The target in data set [1] is T1, High affinity 3',5'-cyclic-AMP phosphodiesterase 7A (Homo sapiens, UniProt Q13946). As to the kind of experiment: Inhibition of human recombinant PDE7A1-mediated [3H]cAMP hydrolysis at 10 uM after 20 mins by scintillation proximity assay. The essentials: (§1)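 Scintillation proximity assay with human recombinant full-length enzyme: PDE7A1 or PDE3A at 0.02 unit, or PDE7B at 0.5 unit. Enzyme incubated with 5 nCi [3H]cAMP for 20 min at 30 °C. SPA beads added, shaken 1 h at room temperature, then settled 30 min before counting. Single-point screens at 10 μM run in duplicate. IC50 from a sigmoidal dose−response fit.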
T1 sequence (Q13946 whole entry): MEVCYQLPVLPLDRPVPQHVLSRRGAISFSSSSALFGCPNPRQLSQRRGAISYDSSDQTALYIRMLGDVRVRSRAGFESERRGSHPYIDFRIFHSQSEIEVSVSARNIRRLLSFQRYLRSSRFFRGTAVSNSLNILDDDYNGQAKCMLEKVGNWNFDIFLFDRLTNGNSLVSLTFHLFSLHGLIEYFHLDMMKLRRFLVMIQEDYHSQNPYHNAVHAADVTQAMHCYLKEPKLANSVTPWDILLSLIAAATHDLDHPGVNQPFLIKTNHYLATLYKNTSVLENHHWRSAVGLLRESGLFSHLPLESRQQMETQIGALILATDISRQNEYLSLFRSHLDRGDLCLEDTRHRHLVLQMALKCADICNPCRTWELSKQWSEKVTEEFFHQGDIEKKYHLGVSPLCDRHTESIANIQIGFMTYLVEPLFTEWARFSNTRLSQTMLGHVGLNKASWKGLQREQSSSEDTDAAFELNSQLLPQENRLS
In general terms: SPA uses beads or plates that emit light when radiolabelled molecules are held near them.

Data set [2] deals with T1, High affinity 3',5'-cyclic-AMP phosphodiesterase 7A. As to the kind of experiment: Inhibition of human recombinant PDE7A1-mediated [3H]cAMP hydrolysis after 20 mins by scintillation proximity assay. The essentials:
as §1

Data set [3] has as its target T2, cGMP-inhibited 3',5'-cyclic phosphodiesterase 3A (Homo sapiens, UniProt Q14432). Put plainly: Inhibition of human recombinant PDE3A-mediated [3H]cAMP hydrolysis after 20 mins by scintillation proximity assay. The essentials:
as §1

The nature of data set [4]: Cytotoxicity against rat microglia cells at 5 to 10 uM after 16 hrs by MTT assay. In kind it is cell-based. The essentials: (§2)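 Primary neonatal rat cortical astrocytes or microglia, after 1 week in culture, exposed to compound for 16 h. MTT at 0.5 mg/mL for 4 h, then solubilized in 10% SDS/0.01 M HCl for 12 h in the dark. Absorbance read at 595 nm. Six replications in three experiments.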
(In general: Tetrazolium assays rely on reduction of a dye to a coloured formazan, in cell work by metabolically active cells.)

The target in data set [5] is T2, cGMP-inhibited 3',5'-cyclic phosphodiesterase 3A. Put plainly: Inhibition of human recombinant PDE3A-mediated [3H]cAMP hydrolysis at 10 uM after 20 mins by scintillation proximity assay. The essentials:
as §1

A further data set is filed under the species Homo sapiens. As to the kind of experiment: Selectivity index, ratio of IC50 for human recombinant PDE7A1 to IC50 for human recombinant PDE3A. The essentials: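 Ratio of IC50 values for PDE7A1 and PDE3A, each obtained by scintillation proximity assay with [3H]cAMP for 20 min at 30 °C.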
The subject of data set [6] is Astrocyte. As to the kind of experiment: Antiinflammatory activity in rat astrocytes assessed as inhibition of LPS-induced nitrite production at 5 to 10 uM incubated for 1 hr prior to LPS-challenge measured after 24 hrs by Griess method. In kind it is functional, cell-based. The essentials:
(§3)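 Glial cells from neonatal rat cerebral cortex; microglia and astrocytes separated by shaking and cultured 1 week. Purity >98% by OX42 and GFAP staining. Microglia kept with 10 ng/mL GM-CSF. Cells given compound for 1 h, then LPS (10 μg/mL) for 24 h. Nitrite in the supernatant measured by Griess reaction at 492/540 nm. Mean ± SD of six replications in three experiments.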
(In general: The Griess reaction detects nitrite, a stable product of nitric oxide.)

Data set [7] can be described thus: Cytotoxicity against rat astrocytes at 5 to 10 uM after 16 hrs by MTT assay. It counts as cell-based. Conditions: astrocyte. The essentials:
as §2

The subject of data set [8] is Microglia. Put plainly: Antiinflammatory activity in rat microglia cells assessed as inhibition of LPS-induced nitrite production at 5 to 10 uM incubated for 1 hr prior to LPS-challenge measured after 24 hrs by Griess method. It counts as functional, cell-based. The essentials: as §3
Data set [9] concerns the target T1, High affinity 3',5'-cyclic-AMP phosphodiesterase 7A. Put plainly: Inhibition of PDE7A1.
Data set [10] concerns Astrocyte. As to the kind of experiment: Antiinflammatory activity in rat astrocytes assessed as inhibition of LPS-induced nitrite production at 30 uM incubated for 1 hr prior to LPS-challenge measured after 24 hrs by Griess method. It counts as functional, cell-based. The essentials: as §3
The subject of data set [11] is Microglia. Put plainly: Antiinflammatory activity in rat microglia cells assessed as inhibition of LPS-induced nitrite production at 30 uM incubated for 1 hr prior to LPS-challenge measured after 24 hrs by Griess method. It counts as functional, cell-based. The essentials:
as §3

Data set [12] addresses T1, High affinity 3',5'-cyclic-AMP phosphodiesterase 7A. Put plainly: Competitive inhibition of human recombinant PDE7A1 using 5 nM to 2 uM cAMP as substrate by Lineweaver-Burk plot analysis. The essentials: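 PDE7A1 scintillation proximity assay with unlabeled cAMP varied from 5 nM to 2 μM, against fixed [3H]cAMP tracer. Two inhibitor concentrations tested, with AMP formation measured. Data analysed by Lineweaver−Burk plots. Triplicate measurements, mean ± SEM.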

Data set [13] concerns the target T3, High affinity 3',5'-cyclic-AMP phosphodiesterase 7A (Mus musculus) (UniProt P70453).
T3 sequence (whole entry): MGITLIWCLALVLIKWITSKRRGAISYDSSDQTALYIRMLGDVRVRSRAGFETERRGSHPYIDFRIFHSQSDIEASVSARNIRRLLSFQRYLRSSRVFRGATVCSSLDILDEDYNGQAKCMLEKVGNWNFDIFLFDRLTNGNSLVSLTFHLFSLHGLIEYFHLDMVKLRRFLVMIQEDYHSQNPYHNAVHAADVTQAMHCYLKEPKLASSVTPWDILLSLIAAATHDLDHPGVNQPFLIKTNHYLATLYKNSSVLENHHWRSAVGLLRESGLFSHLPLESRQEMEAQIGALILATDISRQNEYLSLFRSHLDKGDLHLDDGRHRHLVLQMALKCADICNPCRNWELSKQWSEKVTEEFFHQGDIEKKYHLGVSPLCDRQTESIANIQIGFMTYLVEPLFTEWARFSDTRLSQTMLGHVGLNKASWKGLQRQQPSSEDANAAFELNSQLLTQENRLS
Put plainly: Inhibition of PDE7A1 in mouse RAW cells assessed as increase in cAMP level at 10 to 30 uM after 60 mins by enzyme immunoassay. It counts as cell-based. The essentials: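 RAW cells seeded at 3 × 10^4 per well and incubated overnight. Compound added for 60 min at 10 or 30 μM. Intracellular cAMP quantified by enzyme immunoassay kit.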

The structures appear in SMILES notation. pIC50, pKi: −log10 of the molar value. Active and inactive are the calls of the source. The calls are words filed in the database; no cut-off is given here.

T2 sequence (Q14432 whole entry): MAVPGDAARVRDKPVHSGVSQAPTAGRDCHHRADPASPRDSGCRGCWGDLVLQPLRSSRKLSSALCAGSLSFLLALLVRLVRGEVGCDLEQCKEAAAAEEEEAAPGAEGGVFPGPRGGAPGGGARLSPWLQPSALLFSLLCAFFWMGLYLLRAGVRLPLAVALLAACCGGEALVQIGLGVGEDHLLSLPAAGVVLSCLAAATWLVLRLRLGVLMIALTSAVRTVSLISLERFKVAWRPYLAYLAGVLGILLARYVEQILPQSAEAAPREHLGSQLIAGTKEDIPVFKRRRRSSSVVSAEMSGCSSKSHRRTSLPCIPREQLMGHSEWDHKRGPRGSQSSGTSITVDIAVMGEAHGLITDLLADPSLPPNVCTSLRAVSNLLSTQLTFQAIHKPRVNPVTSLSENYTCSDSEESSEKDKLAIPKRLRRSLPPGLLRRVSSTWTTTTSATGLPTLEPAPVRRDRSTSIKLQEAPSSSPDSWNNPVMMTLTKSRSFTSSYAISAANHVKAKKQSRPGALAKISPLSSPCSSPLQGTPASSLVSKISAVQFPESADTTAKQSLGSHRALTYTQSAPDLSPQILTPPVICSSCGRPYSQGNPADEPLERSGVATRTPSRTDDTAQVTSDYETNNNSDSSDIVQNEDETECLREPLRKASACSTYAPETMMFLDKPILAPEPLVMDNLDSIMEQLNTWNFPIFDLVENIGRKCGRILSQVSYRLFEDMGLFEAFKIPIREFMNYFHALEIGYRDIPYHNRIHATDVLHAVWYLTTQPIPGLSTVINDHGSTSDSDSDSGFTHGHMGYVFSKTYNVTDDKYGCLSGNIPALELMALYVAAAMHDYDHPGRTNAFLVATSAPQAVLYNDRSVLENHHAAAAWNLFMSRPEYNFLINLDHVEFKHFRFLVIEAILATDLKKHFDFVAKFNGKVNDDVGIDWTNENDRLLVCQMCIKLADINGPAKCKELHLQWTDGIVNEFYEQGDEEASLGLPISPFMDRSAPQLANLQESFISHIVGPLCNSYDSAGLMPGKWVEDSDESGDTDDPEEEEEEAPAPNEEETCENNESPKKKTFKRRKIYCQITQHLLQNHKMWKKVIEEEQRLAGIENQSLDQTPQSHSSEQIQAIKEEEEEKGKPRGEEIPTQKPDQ

For the molecule `COc1cc(C(=O)OCc2ccc(-c3ccc([N+](=O)[O-])cc3)o2)cc(OC)c1OC`, the inhibition in data set [1] was 49.5%. The pIC50 in data set [2] is 4.48.
`COc1cc(COC(=O)c2ccc(-c3ccccc3C(F)(F)F)o2)cc(OC)c1OC`: the pIC50 is 5.74 in data set [3] and 5.58 in data set [2]. Besides, the Activity result in data set [4] and in [7] was “Non-toxic” throughout. Further, the values for the inhibition in data set [5] and in data set [1] were 74.9% and 54.9%, respectively. In addition, in the data set listed under Homo sapiens, the Ratio IC50 stood at 1.44. In addition, the result in the data set with Astrocyte [6] and in the data set with Microglia [8] was Active.
On to `CCOc1cc(COC(=O)c2ccc(-c3ccc(Cl)cc3Cl)o2)cc(OCC)c1OCC`, for which the inhibition in data set [1] worked out at 31.1%.
Turning to `CCOc1cc(COC(=O)c2ccc(-c3ccc([N+](=O)[O-])cc3)o2)cc(OCC)c1OCC`, the inhibition in data set [1] came to 29.2%.
The same measure, in the same setting: to `COc1cc(COC(=O)c2ccc(-c3ccccc3Cl)o2)cc(OC)c1OC` belongs 34.6%.
Still for that read-out and setting: then `COc1cc(CNC(=O)c2ccc(-c3cccc(C(F)(F)F)c3)o2)cc(OC)c1OC`, with 23.5%.
In data set [9], `CC1CCCCC1NC(=O)C(c1ccccc1Cl)N(CCc1ccccc1Cl)C(=O)CCl` (stereo unspecified) showed a negative logarithm of the IC50 (pIC50) of 6.06.
`COc1ccc(C2CNC(=O)C2)cc1OC1CCCC1` (stereo unspecified): the outcome in the data set on Astrocyte [10] and in the data set on Microglia [11] was Active.
For the molecule `CCOc1cc(C(=O)OCc2ccc(-c3ccc([N+](=O)[O-])cc3)o2)cc(OCC)c1OCC`, the inhibition in [1] came to 39.9%.
Consider `COc1cc(CNC(=O)c2ccc(-c3ccc(C)cc3[N+](=O)[O-])o2)cc(OC)c1OC`, for which the values for the pIC50 in [3] and in [2] were 5.41 and 5.49, respectively. Also, the Activity entry in [4] and in data set [7] was “Non-toxic” in each case. Further, the inhibition in data set [5] is 49.6%; in data set [1], 70.5%. Also, the Ratio IC50 in the data set filed under Homo sapiens is 0.82. Also, the result in the data set on Astrocyte [6] and with Microglia [8] was Active. The pKi in [12] is 5.14.
`COc1cc(COC(=O)c2ccc(-c3ccc([N+](=O)[O-])cc3)o2)cc(OC)c1OC`: the pIC50 in data set [3] was 5.47; in [2], 4.85. For the same molecule, the Activity result in data set [4] and in [7] was “Non-toxic” each time. Besides, the inhibition in [5] came out at 57.1%; in data set [1], 48%. The Ratio IC50 in the data set listed under Homo sapiens is 4.15. For the same molecule, the outcome in the data set on Astrocyte [6] and in the data set with Microglia [8] was Active.
As for `COc1cc(COC(=O)c2ccco2)cc(OC)c1OC`, the inhibition in data set [1] was 10%.
Consider `COc1cc(COC(=O)c2ccc(-c3ccc(Cl)cc3Cl)o2)cc(OC)c1OC`, for which the inhibition in [1] came to 38.3%.
On to `COc1ccc(COC(=O)c2ccc(-c3ccccc3)o2)cc1`, for which, in data set [1], the inhibition amounted to 44.8%.
Same read-out and setting: to `COc1cc(C(=O)OCc2ccc(-c3ccc(Cl)cc3Cl)o2)cc(OC)c1OC` belongs 24.4%; to `COc1cc(COC(=O)c2ccc(-c3cccc(C(F)(F)F)c3)o2)cc(OC)c1OC`, 14%.
Same read-out and setting: then `CCOc1cc(C(=O)OCc2ccc(-c3ccc(C)cc3)o2)cc(OCC)c1OCC`, with 16.4%.
Turning to `CCOc1cc(C(=O)OCc2ccc(-c3ccccc3)o2)cc(OCC)c1OCC`, the pIC50 is 3.98 in data set [3] and 4.91 in [2]. Moreover, the Activity result in data set [4] and in data set [7] was “Non-toxic” in each case. The inhibition in data set [5] was determined as 3%; in data set [1] it was 48.8%. Besides, in the data set listed under Homo sapiens, the Ratio IC50 is 0.12. Further, the outcome with Astrocyte [6] and with Microglia [8] was Active.
Regarding `COc1ccc(COC(=O)c2ccc(-c3ccc(Cl)cc3[N+](=O)[O-])o2)cc1`, the inhibition in [1] came to 41.6%.
Still for that read-out and setting: then `COc1cc(COC(=O)c2ccc(C)o2)cc(OC)c1OC`, with -9.9%.
For `Cc1ccc([N+](=O)[O-])cc1S(=O)(=O)N(C)C`, the inhibition result in [13] was “Active”. The result with Astrocyte [10] and in the data set on Microglia [11] was Active. The pIC50 in [2] is 7.05.
`COc1cc(COC(=O)c2ccc(-c3ccc(C)cc3)o2)cc(OC)c1OC`: in [1], the inhibition turned out to be 30.7%.
Consider `COc1cc(COC(=O)c2ccc(-c3ccc(Cl)cc3[N+](=O)[O-])o2)cc(OC)c1OC`, for which the Activity entry in data set [4] and in data set [7] was “Non-toxic” each time. For the same molecule, the figures for the inhibition in data set [5] and in [1] were 11% and 49.1%, respectively. Further, the result in the data set on Astrocyte [6] and with Microglia [8] was Active. Further, in [2], the pIC50 is 5.14.
Consider `CCOC(=O)c1sc(NC(=O)C(CC)OC(=O)C(CC(C)C)NC(=O)c2ccccc2)nc1C` (stereo unspecified), for which, in [9], the pIC50 is 6.07.
On to `COc1cc(COC(=O)c2ccc(-c3cc(C(F)(F)F)ccc3Cl)o2)cc(OC)c1OC`, for which the inhibition in [1] worked out at 8%.
For the molecule `CCOc1cc(C(=O)OCc2ccc(-c3ccc(Cl)cc3Cl)o2)cc(OCC)c1OCC`, the inhibition in data set [1] was found to be 3.7%.
Still for that read-out and setting: to `COc1ccc(-c2ccc(C(=O)OCc3cc(OC)c(OC)c(OC)c3)o2)cc1` belongs 14%.
With `CCOc1cc(COC(=O)c2ccc(-c3ccc(C)cc3)o2)cc(OCC)c1OCC`, in data set [1], the inhibition turned out to be 28%.
Still for that read-out and setting: then `CCOc1cc(COC(=O)c2ccc(-c3ccccc3)o2)cc(OCC)c1OCC`, with 30.8%.
`CCOc1cc(C(=O)OCc2ccc(-c3ccc([N+](=O)[O-])cc3C)o2)cc(OCC)c1OCC` gave a pIC50 in [9] of 6.24. The inhibition in [1] amounted to 29%.
As for `COc1cc(COC(=O)c2ccc(-c3ccc(C)cc3[N+](=O)[O-])o2)cc(OC)c1OC`, the inhibition in [1] was 28.8%.

One may read the inhibition as the drop in the measured response relative to a control, in per cent. Broadly, the pIC50 is the IC50 on a negative log10 scale, so that one unit is a factor of ten. The pKi is −log10 of the Ki, conventionally taken in molar units.
